# Results collected from several papers.
# Sample: plasma
Structure (SMILES),species,route,dose,measurement,result
Cc1ccc(OCC(=O)N[C@@H](Cc2c[nH]c3ccccc23)C(=O)OC(C)C)cc1,male Sprague-Dawley mouse,intravenous,10 mg/kg,clearance,5.5 mL/min/kg
Cc1ncsc1-c1ccc([C@H](CC(=O)N2CC3(C2)CN(c2ccc(C#Cc4ccc(C(=O)N5CCC(n6cc(-c7ccc8c(c7)CCN8C(=O)Cc7cccc(OC(F)(F)F)c7)c7c(N)ncnc76)CC5)cc4)cn2)C3)NC(=O)[C@@H]2C[C@@H](O)CN2C(=O)[C@@H](NC(=O)C2(F)CC2)C(C)(C)C)cc1,male C57BL/6 mouse,intravenous,1 mg/kg,clearance,2.8 mL/min/kg
O=C1CCC(N2Cc3cc(C4CCN(Cc5ccccc5)CC4)ccc3C2=O)C(=O)N1 (stereo not drawn),male CD-1 mouse,intravenous,1 mg/kg,clearance,48 mL/min/kg
NCc1cc2c(cc1F)C(=O)N(C1CCC(=O)NC1=O)C2 (stereo not drawn),male CD-1 mouse,intravenous,1 mg/kg,clearance,112 mL/min/kg
Cc1nc2ccc(OCc3ccc(C(F)(F)F)cc3)cc2[nH]1,male BALB/c mouse,oral,10 mg/kg,CL/F,12.7 mL/min/kg
O=C1CCC(N2Cc3cc(CO)c(F)cc3C2=O)C(=O)N1 (stereo not drawn),male CD-1 mouse,intravenous,1 mg/kg,clearance,52.9 mL/min/kg
CCCC[C@@H](NC(=O)[C@@H](Cc1cn(C(=O)OC)c2ccccc12)NC(=O)[C@H](CC(C)(C)C)NC(=O)N1[C@H](C)CCC[C@@H]1C)C(=O)O,male CD-1 mouse,intravenous,3 mg/kg,clearance,222 mL/min/kg
OCc1nc2ccc(NCc3ccc(C(F)(F)F)cc3)cc2[nH]1,male BALB/c mouse,oral,10 mg/kg,CL/F,61.2 mL/min/kg
Oc1ccc([C@@H]2Oc3ccc(O)cc3[C@@H]3CCC[C@@H]32)cc1,male C57BL/6 mouse,intravenous,1 mg/kg,clearance,1.67 mL/min
Cc1cc(-c2ccnc3[nH]cc(F)c23)cc(F)c1[C@@]1(O)[C@H](C)CN(C(=O)CN)C[C@@H]1C,male CD-1 mouse,intravenous,1 mg/kg,clearance,0.775 mL/min/kg
Cc1ncsc1-c1ccc([C@H](C)NC(=O)[C@@H]2C[C@@H](O)CN2C(=O)[C@@H](NC(=O)CCCCCCCCCCC(=O)NCCCn2cc(-c3ccc4c(c3)CCN4C(=O)Cc3cccc(OC(F)(F)F)c3)c3c(N)ncnc32)C(C)(C)C)cc1,mouse,intravenous,1 mg/kg,clearance,19.8 mL/min/kg
Cc1cc(-c2ccnc3[nH]cc(F)c23)cc(F)c1[C@@]1(O)[C@H](C)CN(C2CCS(=O)(=O)CC2)C[C@@H]1C,male CD-1 mouse,intravenous,1 mg/kg,clearance,5.86 mL/min/kg
CN(C)C(=O)c1cc2cnc(Nc3ccc(-c4ccc5c(=O)cc(N6CCOCC6)oc5c4)cc3)nc2n1C1CCCC1,BALB/c mouse,oral,20 mg/kg,CL/F,120 mL/min/kg
C=CCn1c(=O)c2cnc(Nc3ccc(N4CCN(C)CC4)cc3)nc2n1-c1ccc2c(n1)[C@@](O)(CC)CC2,mouse,intravenous,3 mg/kg,clearance,54 mL/min/kg
Cc1ncsc1-c1ccc([C@H](C)NC(=O)[C@@H]2C[C@@H](O)CN2C(=O)[C@@H](NC(=O)CCCCCCCCC(=O)N2CCC(n3cc(-c4ccc5c(c4)CCN5C(=O)Cc4cccc(OC(F)(F)F)c4)c4c(N)ncnc43)CC2)C(C)(C)C)cc1,male C57BL/6 mouse,intravenous,1 mg/kg,clearance,13.3 mL/min/kg
